A short description of test [1]: Her2 expression decrease, cell viability multiplex – SKBR3 breast tumor cells, AlphaScreen, ATP viability, primary screen (AID 461;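 active means Her2 level under about 52% in both replicate screens, with viability over 70% of control, limit read from the data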;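 on Her2 level: lower value means less Her2 protein in the cells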;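 on viability: percent of carrier control wells set as 100% viability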). The conditions noted are these: SKBR3 Her2 protein level, 18-24 h, measured here: SKBR3 viability, ATP luminescence, at 10 µM.
Test [2] concerns the target Receptor tyrosine-protein kinase erbB-2 (Homo sapiens) (UniProt P04626). Described as above. The conditions noted are these: 18-24 h, at 10 µM, stronger effect = lower value.
The nature of test [3]: reduced viability of SK-BR-3 breast cancer cells – cell-based, 24 h, human, pilot screen (AID 572;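 active means viability at or below 10% of carrier control in both of two separate runs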;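 further: compound exposure lasted between 18 and 24 h rather than exactly 24 h; 100% = carrier-treated control wells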). The settings on record: SK-BR-3 viability, CellTiter-Glo luminescence, at 10 µM, stronger effect = lower value. In general terms: In ATP-based viability assays light output follows the ATP content of the culture.
Test [4] in a line: HUVEC growth inhibition – cell-based, human, primary screen (AID 575;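 active means viability at or below 30% in both replicate assays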;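 further: 100% = median of untreated cell wells with 0.1% DMSO on each plate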). The settings on record: HUVEC proliferation, CellTiter-Glo luminescence, 72 h; at 10 µM; stronger effect = lower value. In short, it runs like this:
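material = primary HUVEC, no more than 12 passages | input = 1250 cells per well | controls = vehicle and MePR control wells | measured by = CTG luminescence | times = 72 h compound incubation | format = collagen-coated 384-well format | read-out = % viability vs DMSO wells | doses = single 10 µM dose, 0.1% DMSO, from 5x medium stock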

A short description of test [5]: H69AR cell proliferation blockers – human, duplicate replicates, primary screen (AID 580;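 active means viability at or under a set limit in both replicates, limit being median viability minus 3 SD, cut at about 48% in these data, passing the limit was not always enough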;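 further: 100% = mean luminescence of untreated wells and 0% = no signal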). The settings on record: H69AR lung tumor cells viability, ATP luminescence, 72 h; at 10 µM; stronger effect = lower value.
Test [6] in a line: MRP1 drug-resistance reversers in H69AR cells – cell-based, doxorubicin co-treatment, pilot screen (AID 601;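 active means viability loss from added drug above about 55%, and viability with drug at most 40%, in both replicates, limit read from the data, passing the limit was not always enough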). The conditions noted are these: CellTiter-Glo, 72 h, at 10 µM; for differential viability (reversal): stronger effect = higher value.
Test [7] in a line: yeast transport mutant growth inhibition pilot in 384-well plates, post-Golgi transport modulator project (AID 636; in the data active means inhibition above about 31%). The conditions noted are these: absorbance 615 nm, about 18 h, stronger effect = higher value.
Test [8] in a line: growth suppression of yeast trafficking mutant, preliminary HTS, modulators of trafficking downstream of Golgi apparatus project, 1536-format plate, OD 615 nm (AID 637). The conditions noted are these: yeast transport mutant growth, absorbance 615 nm, 18 h; stronger effect = higher value.
Setting [9] is: H69AR cells + 2 uM doxorubicin, measured here: viability with 2 uM doxorubicin, stronger effect = lower value.
Where [10] appears, read: H69AR cells, compound alone cytotoxicity.

Active and inactive are the calls of the source. Unless noted, no stated cut-off is given here; in the data, active means inhibition above about 30%; inactive means the rest.

Sequence of Receptor tyrosine-protein kinase erbB-2 (Homo sapiens) (P04626 whole entry, looked up): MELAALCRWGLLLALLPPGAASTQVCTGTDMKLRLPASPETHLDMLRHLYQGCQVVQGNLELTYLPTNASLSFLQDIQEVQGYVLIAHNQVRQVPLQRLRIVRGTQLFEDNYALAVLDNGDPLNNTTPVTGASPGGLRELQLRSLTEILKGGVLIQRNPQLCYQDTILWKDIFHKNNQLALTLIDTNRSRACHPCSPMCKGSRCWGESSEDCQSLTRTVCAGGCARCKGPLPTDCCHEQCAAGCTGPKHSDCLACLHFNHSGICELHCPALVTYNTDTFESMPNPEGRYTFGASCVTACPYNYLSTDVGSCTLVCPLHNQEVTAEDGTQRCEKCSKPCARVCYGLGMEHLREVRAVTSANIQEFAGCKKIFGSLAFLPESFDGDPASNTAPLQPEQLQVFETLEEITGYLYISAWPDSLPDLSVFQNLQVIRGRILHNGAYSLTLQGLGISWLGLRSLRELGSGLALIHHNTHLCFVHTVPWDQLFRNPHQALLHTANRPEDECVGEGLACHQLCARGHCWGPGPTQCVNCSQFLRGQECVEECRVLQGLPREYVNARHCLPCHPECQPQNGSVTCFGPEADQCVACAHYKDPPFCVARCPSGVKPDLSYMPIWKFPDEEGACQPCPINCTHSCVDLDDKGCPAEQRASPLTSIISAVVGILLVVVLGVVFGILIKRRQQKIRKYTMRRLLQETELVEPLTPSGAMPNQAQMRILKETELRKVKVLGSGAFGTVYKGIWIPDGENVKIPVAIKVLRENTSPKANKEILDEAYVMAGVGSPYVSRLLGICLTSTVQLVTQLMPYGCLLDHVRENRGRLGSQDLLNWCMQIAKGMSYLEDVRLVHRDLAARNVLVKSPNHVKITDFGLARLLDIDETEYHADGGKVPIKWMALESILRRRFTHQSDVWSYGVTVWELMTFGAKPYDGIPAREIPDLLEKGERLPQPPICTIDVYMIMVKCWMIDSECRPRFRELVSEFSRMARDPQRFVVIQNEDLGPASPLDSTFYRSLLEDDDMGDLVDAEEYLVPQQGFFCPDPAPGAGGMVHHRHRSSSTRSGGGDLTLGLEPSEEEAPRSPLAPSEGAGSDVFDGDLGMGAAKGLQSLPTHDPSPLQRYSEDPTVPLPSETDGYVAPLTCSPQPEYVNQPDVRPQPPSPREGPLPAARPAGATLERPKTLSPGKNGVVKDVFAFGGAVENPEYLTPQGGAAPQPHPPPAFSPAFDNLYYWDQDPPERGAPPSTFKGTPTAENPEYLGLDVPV

For the compound `O=C(Nc1ccccc1)N1C(=O)C2(OCCO2)c2ccccc21`, the viability (commonly a read-out of living cells in per cent, often relative to untreated cells) in test [1] was 114%; in test [3], 114% (inactive); in test [4] it was 100% (inactive); in test [5], 87% (inactive); in test [6] (setting [9]), 98.8%; in test [6] (setting [10]), 87%. In test [2], the Her2 level is 118% (inactive). The differential viability (reversal) in test [6] (H69AR cells + 2 uM doxorubicin) is -11.8% (inactive). Besides, the inhibition – broadly, the change of the read-out against control, counted positive when it falls – in test [7] is -0.79% (inactive); in test [8] it was 1.64% (inactive).
Consider `Cc1ccc2cc(C(c3nnnn3CC3CCCO3)N3CCCC4(CCCCC4)C3)c(=O)[nH]c2c1` (stereo not given), for which the viability in test [1] was 107%; in test [3], 107% (inactive); in test [4] it was 97.9% (inactive); in test [5], 85.1% (inactive); in test [6] (setting [9]) it was 93.6%; in test [6] (setting [10]), 85.1%. In test [2], the Her2 level was 92.5% (inactive). For the same compound, the differential viability (reversal) in test [6] (H69AR cells + 2 uM doxorubicin) was -8.48% (inactive). The results for the inhibition in test [7] and in test [8] were -7.27% (inactive) and 0% (inactive), respectively.
As for `Cc1ccc(C)c2[nH]c(=O)c(CN(CCN3CCCC3)C(=O)Nc3cccc(Cl)c3)cc12`, the viability was 87% in test [1]; 87% (inactive) in test [3]; 15.6% (active) in test [4]; 26.6% (active) in test [5]; 32.8% in test [6] (setting [9]); 26.6% in test [6] (setting [10]). For the same compound, in test [2], the Her2 level was 84% (inactive). Moreover, in test [6] (H69AR cells + 2 uM doxorubicin), the differential viability (reversal) was -6.23% (inactive). Further, the results for the inhibition in test [7] and in test [8] were -8.22% (inactive) and -0.32% (inactive), respectively.
As for `C[C@H](NC(=O)NCc1cccs1)C(=O)O`, the viability in test [1] was 104%; in test [3], 104% (inactive); in test [4] it was 111% (inactive); in test [5], 93.6% (inactive); in test [6] (setting [9]), 93.5%; in test [6] (setting [10]), 93.6%. Further, in test [2], the Her2 level was 98.5% (inactive). The differential viability (reversal) in test [6] (H69AR cells + 2 uM doxorubicin) was 0.105% (inactive). Further, the inhibition in test [7] was -3.87% (inactive); in test [8], -4.43% (inactive).
As to `Cc1ccc2cc(CN(Cc3ccc4c(c3)OCO4)Cc3nnnn3Cc3ccco3)c(=O)[nH]c2c1C`, the viability in test [1] is 98.5%; in test [3], 98.5% (inactive); in test [4], 85.1% (inactive); in test [5], 79.6% (inactive); in test [6] (setting [9]) it was 66.4%; in test [6] (setting [10]), 79.6%. In addition, in test [2], the Her2 level was 97% (inactive). Also, in test [6] (H69AR cells + 2 uM doxorubicin), the differential viability (reversal) is 13.3% (inactive). The inhibition in test [7] was -1.33% (inactive); in test [8], -3.17% (inactive).
In the case of `Cc1cccc2cc(CN(CCN3CCCC3)C(=O)NC3CCCCC3)c(=O)[nH]c12`, the viability in test [1] is 83%; in test [3] it was 83% (inactive); in test [4], 76.5% (inactive); in test [5], 91% (inactive); in test [6] (setting [9]), 92%; in test [6] (setting [10]), 91%. Moreover, the Her2 level in test [2] was 78.5% (inactive). The differential viability (reversal) in test [6] (H69AR cells + 2 uM doxorubicin) is -1.06% (inactive). Further, the inhibition in test [7] is -6.08% (inactive); in test [8] it was -0.16% (inactive).
For the compound `COc1ccccc1N1CCN(C(=O)c2c(-c3c(Cl)cccc3Cl)noc2C)CC1`, the viability in test [1] was 104%; in test [3] it was 104% (inactive); in test [4] it was 79% (inactive); in test [5], 105% (inactive); in test [6] (setting [9]), 90.3%; in test [6] (setting [10]), 105%. In test [2], the Her2 level is 82.5% (inactive). In test [6] (H69AR cells + 2 uM doxorubicin), the differential viability (reversal) was 15% (inactive). For the same compound, the inhibition in test [7] is -5.95% (inactive); in test [8], 2.46% (inactive).
In the case of `O=C(CS(=O)CC(=O)Nc1cccc2c1CCCC2)Nc1ccc(F)cc1` (stereo not given), the viability in test [1] was 114%; in test [3], 114% (inactive); in test [4], 88.3% (inactive); in test [5] it was 102% (inactive); in test [6] (setting [9]) it was 97.8%; in test [6] (setting [10]), 102%. Further, in test [2], the Her2 level is 103% (inactive). In addition, the differential viability (reversal) in test [6] (H69AR cells + 2 uM doxorubicin) is 4.67% (inactive). For the same compound, the inhibition is -6.93% (inactive) in test [7] and 4.1% (inactive) in test [8].
For `CCCCOn1c(C)c(C(=O)OCC)c2c3nonc3ccc21`, the viability is 98.5% in test [1]; 98.5% (inactive) in test [3]; 63.5% (inactive) in test [4]; 83.5% (inactive) in test [5]; 68.6% in test [6] (setting [9]); 83.5% in test [6] (setting [10]). Moreover, the Her2 level in test [2] is 114% (inactive). The differential viability (reversal) in test [6] (H69AR cells + 2 uM doxorubicin) is 15% (inactive). Moreover, the inhibition was 4.4% (inactive) in test [7] and 27.6% (inactive) in test [8].
With `COc1ccc(Cn2c(-c3ccco3)nc3oc4ccccc4c(=O)c3c2=O)cc1`, the viability in test [1] was 87.5%; in test [3], 87.5% (inactive); in test [4] it was 101% (inactive); in test [5], 98.2% (inactive); in test [6] (setting [9]), 84%; in test [6] (setting [10]), 98.2%. Besides, in test [2], the Her2 level was 92.5% (inactive). Also, the differential viability (reversal) in test [6] (H69AR cells + 2 uM doxorubicin) is 14.2% (inactive). For the same compound, the inhibition is -0.67% (inactive) in test [7] and 6.45% (inactive) in test [8].
Take `CCOc1ccc(-c2nnn(CCC(=O)O)n2)cc1OC`: the viability is 95.5% in test [1]; 95.5% (inactive) in test [3]; 104% (inactive) in test [4]; 102% (inactive) in test [5]; 89.8% in test [6] (setting [9]); 102% in test [6] (setting [10]). In test [2], the Her2 level is 84% (inactive). Further, in test [6] (H69AR cells + 2 uM doxorubicin), the differential viability (reversal) was 12.1% (inactive). The results for the inhibition in test [7] and in test [8] were -4.93% (inactive) and -0.16% (inactive), respectively.
Turning to `CS(=O)(=O)N1CCN(c2ccccc2NC(=O)c2cccs2)CC1`, the viability was 99.5% in test [1]; 99.5% (inactive) in test [3]; 108% (inactive) in test [4]; 91.3% (inactive) in test [5]; 96.3% in test [6] (setting [9]); 91.3% in test [6] (setting [10]). Further, the Her2 level in test [2] was 100% (inactive). For the same compound, the differential viability (reversal) in test [6] (H69AR cells + 2 uM doxorubicin) is -5% (inactive). Moreover, the inhibition in test [7] is -1.17% (inactive); in test [8] it was 1% (inactive).
`Cc1sc2c(c1C)CN(C1CC(C)(C)NC(C)(C)C1)CN2C(=O)c1ccco1`: the viability in test [1] is 86.5%; in test [3], 86.5% (inactive); in test [4], 75.7% (inactive); in test [5] it was 83.7% (inactive); in test [6] (setting [9]), 83.4%; in test [6] (setting [10]), 83.7%. Also, the Her2 level in test [2] is 80.5% (inactive). For the same compound, the differential viability (reversal) in test [6] (H69AR cells + 2 uM doxorubicin) was 0.235% (inactive). Besides, the inhibition in test [7] is -7.33% (inactive); in test [8], 1.8% (inactive).
For `CC(C)C(NC(=O)OCc1ccccc1)C(=O)OCC(=O)NCc1ccco1` (stereo not given), the viability in test [1] was 100%; in test [3], 100% (inactive); in test [4], 86.2% (inactive); in test [5], 85.3% (inactive); in test [6] (setting [9]), 77.6%; in test [6] (setting [10]), 85.3%. In test [2], the Her2 level is 108% (inactive). The differential viability (reversal) in test [6] (H69AR cells + 2 uM doxorubicin) was 7.68% (inactive). Moreover, the inhibition in test [7] was -1.18% (inactive); in test [8], -11.3% (inactive).
As to `CN(C)c1ccc(CNCCC2(O)CCOC(C)(C)C2)cc1` (stereo not given), the viability in test [1] is 89%; in test [3], 89% (inactive); in test [4], 95.3% (inactive); in test [5] it was 102% (inactive); in test [6] (setting [9]) it was 95%; in test [6] (setting [10]) it was 102%. Moreover, the Her2 level in test [2] was 86% (inactive). Further, the differential viability (reversal) in test [6] (H69AR cells + 2 uM doxorubicin) is 7.18% (inactive). The values for the inhibition in test [7] and in test [8] were -6.08% (inactive) and 1.64% (inactive), respectively.

The values above are taken from PubChem BioAssay.
